Laboratory results published in ChEMBL document CHEMBL4130503, “Discovery of novel diarylpyrazolylquinoline derivatives as potent anti-dengue virus agents” (Eur J Med Chem, 2017).
Active and inactive are the calls of the source. The calls are words filed in the database; no cut-off is given here.

What was measured:
[1] = Cytotoxicity against human HuH7 cells assessed as cell viability at 20 uM after 3 days by XTT method relative to control; format: cell-based, Huh-7; conditions: read-out: Activity
Method in brief: (§1)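 Uninfected Huh-7 cells were seeded at 5 × 10^3 cells/well in maintenance medium. They were exposed to compound at 20 or 200 µM, diluted into medium from 10 mM DMSO stocks, with 0.1% DMSO as control. Incubation was 3 days at 37 °C in humidified 5% CO2. Viability was read by XTT, run in parallel with the antiviral assays.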

[2] = Cytotoxicity against human HuH7 cells assessed as cell viability at 200 uM after 3 days by XTT method relative to control; format: cell-based, Huh-7; conditions: read-out: Activity; method in brief: as §1
dengue virus type 2 [3] = assay: Antiviral activity against Fluc-tagged DENV2 strain 16681 infected in human HuH7 cells assessed as inhibition of viral replication at 1 uM after 3 days by luciferase reporter gene assay relative to control; format: functional; conditions: Thailand/16681/84, Huh-7, 72 h
Method in brief: (§2)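 Huh-7-DV-Fluc cells seeded at 2 × 10^4 per well, exposed to 1 or 10 µM for 3 days against a 0.1% DMSO control. Firefly luciferase activity (Bright-Glo) read as DENV-2 replication; percent inhibition relative to control.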

dengue virus type 2 [4] = assay: Antiviral activity against Fluc-tagged DENV2 strain 16681 infected in human HuH7 cells assessed as inhibition of viral replication at 10 uM after 3 days by luciferase reporter gene assay relative to control; format: functional; conditions: Thailand/16681/84, Huh-7, 72 h; method in brief: as §2
[5] = Selectivity index, ratio of CC50 for human HuH7 cells to IC50 for Fluc-tagged DENV2 strain 16681 infected in human HuH7 cells; format: toxicity, cell-based; conditions: read-out: Ratio CC50/IC50
Method in brief: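 SI is calculated as CC50/IC50. CC50 is 50% growth inhibition of uninfected Huh-7 cells by XTT after 3 days. IC50 is 50% inhibition of DENV-2 replication in Huh-7-DV-Fluc replicon cells (2 × 10^4 cells/well), measured by firefly luciferase after 3 days of treatment with a 0.1% DMSO control.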

dengue virus type 2 [6] = assay: Potency index, ratio of ribavirin IC50 to compound IC50 for antiviral activity against Fluc-tagged DENV2 strain 16681 infected in human HuH7 cells; format: functional, Thailand/16681/84
dengue virus type 2 [7] = assay: Antiviral activity against Fluc-tagged DENV2 strain 16681 infected in human HuH7 cells after 3 days by luciferase reporter gene assay; format: functional, organism-based; conditions: Thailand/16681/84, Huh-7, 72 h
[8] = Cytotoxicity against human HuH7 cells assessed as growth inhibition after 3 days by XTT method; format: cell-based, Huh-7
Method in brief: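 Uninfected Huh-7 cells were seeded at 5 × 10^3 cells/well and treated for 3 days at 37 °C in humidified 5% CO2. Viability was read by XTT against a 0.1% DMSO control. CC50 was taken as the concentration giving 50% growth inhibition.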

dengue virus type 2 [9] = assay: Antiviral activity against DENV2 strain 16681 infected in ICR suckling mouse assessed as protection against asthenia at 1 to 5 mg/kg, ip treated on day 1,3 and 5 post infection measured daily for 6 days; format: functional, organism-based; conditions: Thailand/16681/84
Method in brief: (§3)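 Six-day-old ICR suckling mice, n = 5/group, given 2.5 × 10^5 pfu DENV-2 intracerebrally, then 1, 5, 10 or 20 mg/kg intraperitoneally at 1, 3 and 5 dpi. Controls were DENV plus ip saline, and 60 °C heat-inactivated DENV (mock). Survival, clinical score (paralysis, anorexia, asthenia) and body weight were recorded daily for 6 days.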

dengue virus type 2 [10] = assay: Antiviral activity against Fluc-tagged DENV2 strain 16681 infected in human HuH7 cells assessed as reduction in viral replication by measuring NS5 gene expression at 0.5 to 5 uM after 3 days by RT-qPCR assay; format: functional, organism-based; conditions: Thailand/16681/84
Method in brief: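 DENV-2 (16681) replicating Huh-7 cells exposed to 0.5, 1, 2.5 and 5 µM for 3 days; 0.1% DMSO mock. Total RNA analysed by RT-qPCR with NS5-targeted primers, normalised to cellular GAPDH mRNA; means ± SD of triplicate experiments.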

dengue virus type 2 [11] = assay: Antiviral activity against Fluc-tagged DENV2 strain 16681 infected in human HuH7 cells assessed as reduction in viral replication by measuring NS2B protein expression at 0.5 to 5 uM after 3 days by immunoblot analysis; format: functional, organism-based; conditions: Thailand/16681/84
Method in brief: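 DENV-2 (16681) replicating Huh-7 cells treated with 0.5, 1, 2.5 and 5 µM for 3 days; 0.1% DMSO mock. Whole-cell lysates immunoblotted overnight with rabbit polyclonal anti-NS2B (1:3000); GAPDH (1:10000) as loading control.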

dengue virus type 2 [12] = assay: Antiviral activity against DENV2 strain 16681 infected in ICR suckling mouse assessed as protection against anorexia at 1 to 5 mg/kg, ip treated on day 1,3 and 5 post infection measured daily for 6 days; format: functional, organism-based; conditions: Thailand/16681/84; method in brief: as §3
dengue virus type 2 [13] = assay: Antiviral activity against DENV2 strain 16681 infected in ICR suckling mouse assessed as protection against paralysis at 1 to 5 mg/kg, ip treated on day 1,3 and 5 post infection measured daily for 6 days; format: functional, organism-based; conditions: Thailand/16681/84; method in brief: as §3
dengue virus type 1 = assay: Antiviral activity against Fluc-tagged DENV1 infected in human HuH7 cells after 3 days by luciferase reporter gene assay; format: functional, organism-based; conditions: Huh-7, 72 h
dengue virus type 2 [14] = assay: Antiviral activity against DENV2 strain 16681 infected in ICR suckling mouse assessed as protection against mouse death at 1 to 5 mg/kg, ip treated on day 1,3 and 5 post infection measured daily for 6 days; format: functional, organism-based; conditions: Thailand/16681/84; method in brief: as §3
dengue virus type 3 = assay: Antiviral activity against Fluc-tagged DENV3 infected in human HuH7 cells after 3 days by luciferase reporter gene assay; format: functional, organism-based; conditions: Huh-7, 72 h
dengue virus type 4 = assay: Antiviral activity against Fluc-tagged DENV4 infected in human HuH7 cells after 3 days by luciferase reporter gene assay; format: functional, organism-based; conditions: Huh-7, 72 h

Fc1ccc2nc(-c3cc(-c4ccccc4)nn3-c3ccccc3)ccc2c1
viability at 72 h, 20 µM [1]: 126%
viability at 72 h, 200 µM [2]: 98.3%
inhibition at 1 µM (dengue virus type 2 [3]): 3.02%
inhibition at 10 µM (dengue virus type 2 [4]): 5.13%

Fc1ccc(-n2nc(-c3ccccc3)cc2-c2ccc3cc(F)ccc3n2)cc1
viability at 72 h, 20 µM [1]: 97.8%
viability at 72 h, 200 µM [2]: 91.6%
inhibition at 1 µM (dengue virus type 2 [3]): 4.36%
inhibition at 10 µM (dengue virus type 2 [4]): 8.31%

Fc1ccc(-c2cc(-c3ccc4cc(F)ccc4n3)n(-c3ccccc3)n2)cc1
viability at 72 h, 20 µM [1]: 88.1%
viability at 72 h, 200 µM [2]: 87.5%
inhibition at 1 µM (dengue virus type 2 [3]): 11.2%
inhibition at 10 µM (dengue virus type 2 [4]): 25.4%

NS(=O)(=O)c1ccc(-n2nc(-c3ccc(F)cc3)cc2-c2ccc3cc(F)ccc3n2)cc1
viability at 72 h, 20 µM [1]: 91.1%
viability at 72 h, 200 µM [2]: 43%
inhibition at 1 µM (dengue virus type 2 [3]): 5.71%
inhibition at 10 µM (dengue virus type 2 [4]): 12.8%

COc1ccc(-n2nc(-c3ccc(F)cc3)cc2-c2ccc3cc(F)ccc3n2)cc1
viability at 72 h, 20 µM [1]: 89.1%
viability at 72 h, 200 µM [2]: 52.5%
inhibition at 1 µM (dengue virus type 2 [3]): 6.12%
inhibition at 10 µM (dengue virus type 2 [4]): 15.8%

COc1ccc(-c2cc(-c3ccc4cc(F)ccc4n3)nn2-c2ccccc2)cc1
viability at 72 h, 20 µM [1]: 95.6%
viability at 72 h, 200 µM [2]: 93.7%
inhibition at 1 µM (dengue virus type 2 [3]): 4.14%
inhibition at 10 µM (dengue virus type 2 [4]): 7.15%

COc1ccc(-n2nc(-c3ccccc3)cc2-c2ccc3cc(F)ccc3n2)cc1
viability at 72 h, 20 µM [1]: 116%
viability at 72 h, 200 µM [2]: 97.3%
inhibition at 1 µM (dengue virus type 2 [3]): 7.81%
inhibition at 10 µM (dengue virus type 2 [4]): 20.7%

NS(=O)(=O)c1ccc(-n2nc(-c3ccccc3)cc2-c2ccc3cc(F)ccc3n2)cc1
viability at 72 h, 20 µM [1]: 89.2%
viability at 72 h, 200 µM [2]: 83.6%
inhibition at 1 µM (dengue virus type 2 [3]): 4.52%
inhibition at 10 µM (dengue virus type 2 [4]): 11.8%

Fc1ccc2nc(-c3cc(-c4ccccc4)n(-c4ccccc4)n3)ccc2c1
viability at 72 h, 20 µM [1]: 124%
viability at 72 h, 200 µM [2]: 115%
inhibition at 1 µM (dengue virus type 2 [3]): 5.21%
inhibition at 10 µM (dengue virus type 2 [4]): 15.3%

NC(=O)c1ncn([C@@H]2O[C@H](CO)[C@@H](O)[C@H]2O)n1 [RIBAVIRIN]
selectivity ratio [5]: 4.47
viability at 72 h, 200 µM [2]: 26.8%
inhibition at 1 µM (dengue virus type 2 [3]): 10.1%
inhibition at 10 µM (dengue virus type 2 [4]): 32.5%

COc1ccc(-c2cc(-c3ccc4cc(F)ccc4n3)n(-c3ccc(F)cc3)n2)cc1
viability at 72 h, 20 µM [1]: 98.8%
selectivity ratio [5]: > 147
Ratio IC50 (dengue virus type 2 [6]): 10
viability at 72 h, 200 µM [2]: 95.4%
inhibition at 1 µM (dengue virus type 2 [3]): 41.4%
inhibition at 10 µM (dengue virus type 2 [4]): 55.3%
IC50 (dengue virus type 2 [7]): 1360 nM
CC50 at 72 h [8]: > 200000 nM

Fc1ccc(-c2cc(-c3ccc4cc(F)ccc4n3)nn2-c2ccccc2)cc1
viability at 72 h, 20 µM [1]: 88.3%
viability at 72 h, 200 µM [2]: 89.7%
inhibition at 1 µM (dengue virus type 2 [3]): 3.58%
inhibition at 10 µM (dengue virus type 2 [4]): 6.14%

COc1ccc(-c2cc(-c3ccc4cc(F)ccc4n3)n(-c3ccccc3)n2)cc1
viability at 72 h, 20 µM [1]: 104%
viability at 72 h, 200 µM [2]: 98.9%
inhibition at 1 µM (dengue virus type 2 [3]): 5.31%
inhibition at 10 µM (dengue virus type 2 [4]): 8.09%

COc1ccc(-c2cc(-c3ccc4cc(F)ccc4n3)n(-c3ccc(S(N)(=O)=O)cc3)n2)cc1
Activity (dengue virus type 2 [9]): Active
viability at 72 h, 20 µM [1]: 83.7%
Activity (dengue virus type 2 [10]): Active
Activity (dengue virus type 2 [11]): Active
selectivity ratio [5]: > 247
Ratio IC50 (dengue virus type 2 [6]): 10
Activity (dengue virus type 2 [12]): Active
Activity (dengue virus type 2 [13]): Active
IC50 (dengue virus type 1): 1210 nM
viability at 72 h, 200 µM [2]: 89.5%
inhibition at 1 µM (dengue virus type 2 [3]): 59%
Activity (dengue virus type 2 [14]): Active
IC50 (dengue virus type 3): 730 nM
inhibition at 10 µM (dengue virus type 2 [4]): 85.3%
IC50 (dengue virus type 2 [7]): 810 nM
CC50 at 72 h [8]: > 200000 nM
IC50 (dengue virus type 4): 1560 nM

Fc1ccc(-c2cc(-c3ccc4cc(F)ccc4n3)n(-c3ccc(F)cc3)n2)cc1
viability at 72 h, 20 µM [1]: 95.3%
viability at 72 h, 200 µM [2]: 86.5%
inhibition at 1 µM (dengue virus type 2 [3]): 8.91%
inhibition at 10 µM (dengue virus type 2 [4]): 22.4%

COc1ccc(-c2cc(-c3ccc4cc(F)ccc4n3)n(-c3ccc(OC)cc3)n2)cc1
viability at 72 h, 20 µM [1]: 95.8%
selectivity ratio [5]: > 183
Ratio IC50 (dengue virus type 2 [6]): 10
viability at 72 h, 200 µM [2]: 98.4%
inhibition at 1 µM (dengue virus type 2 [3]): 46.9%
inhibition at 10 µM (dengue virus type 2 [4]): 65.7%
IC50 (dengue virus type 2 [7]): 1090 nM
CC50 at 72 h [8]: > 200000 nM
